Source: ChEMBL document CHEMBL5058577, “EUbOPEN Chemogenomics Library 2 (Multiplex)” (2022)

Tested on: HEK-293T
Assay: Multiplex assay against HEK293T
Format: toxicity, cell-based
Conditions: human
How it was run: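 Tubulin, mitochondrial-mass and membrane-permeability phenotypes are per cents of healthy-nucleus cells. Cells were gated by CellPathfinder machine learning into Hoechst high-intensity objects or normal cells, normal cells into healthy, pyknosed or fragmented nuclei, and pyknosed cells into mitotic or apoptotic. Before that, live cells stained at seeding with Hoechst33342, BioTracker Green Microtubule Cytoskeleton Dye, MitoTracker Red and Annexin V Alexa Fluor 680 were imaged on a CQ1 microscope at 37°C and 5% CO2 after compound addition.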

[1] = 12 h, 1 µM, compound concentration 1 uM, replicate 1
[2] = 12 h, 1 µM, compound concentration 1 uM, replicate 2
[3] = 12 h, 10 µM, compound concentration 10 uM, replicate 1
[4] = 12 h, 10 µM, compound concentration 10 uM, replicate 2
[5] = 24 h, 1 µM, compound concentration 1 uM, replicate 1
[6] = 24 h, 1 µM, compound concentration 1 uM, replicate 2
[7] = 24 h, 10 µM, compound concentration 10 uM, replicate 1
[8] = 24 h, 10 µM, compound concentration 10 uM, replicate 2
[9] = 48 h, 1 µM, compound concentration 1 uM, replicate 1
[10] = 48 h, 1 µM, compound concentration 1 uM, replicate 2
[11] = 48 h, 10 µM, compound concentration 10 uM, replicate 1
[12] = 48 h, 10 µM, compound concentration 10 uM, replicate 2

O=S(=O)(c1ccccc1)c1cnc2c(N3CCNCC3)cccc2c1 [INTEPIRDINE]
Population Apoptotic (%) [1]: 40% | Population Fragmented Nuclei (%) [1]: 7% | Population Healthy Nuclei (%) [1]: 80% | Population Hoechst High Intensity Objects (%) [1]: 7% | Population Membrane Permeable-Phenotype (%) [1]: 0% | Population Mitochondria Different-Phenotype (%) [1]: 54% | Population Mitotic Cells (%) [1]: 60% | Population Normal (%) [1]: 92% | Population Pyknosed Nuclei (%) [1]: 12% | Population Tubulin-Different-Phenotype (%) [1]: 43% | Total Cell Count [1]: 403 | Population Apoptotic (%) [2]: 50% | Population Healthy Nuclei (%) [2]: 74% | Population Hoechst High Intensity Objects (%) [2]: 10% | Population Mitochondria Different-Phenotype (%) [2]: 69% | Population Mitotic Cells (%) [2]: 50% | Population Normal (%) [2]: 89% | Population Pyknosed Nuclei (%) [2]: 17% | Population Tubulin-Different-Phenotype (%) [2]: 23% | Total Cell Count [2]: 336 | Population Apoptotic (%) [3]: 51% | Population Fragmented Nuclei (%) [3]: 8% | Population Healthy Nuclei (%) [3]: 72% | Population Hoechst High Intensity Objects (%) [3]: 10% | Population Membrane Permeable-Phenotype (%) [3]: 0% | Population Mitochondria Different-Phenotype (%) [3]: 70% | Population Mitotic Cells (%) [3]: 48% | Population Normal (%) [3]: 89% | Population Pyknosed Nuclei (%) [3]: 18% | Population Tubulin-Different-Phenotype (%) [3]: 58% | Total Cell Count [3]: 326 | Population Apoptotic (%) [4]: 46% | Population Fragmented Nuclei (%) [4]: 4% | Population Healthy Nuclei (%) [4]: 79% | Population Hoechst High Intensity Objects (%) [4]: 7% | Population Mitochondria Different-Phenotype (%) [4]: 76% | Population Mitotic Cells (%) [4]: 53% | Population Normal (%) [4]: 92% | Population Pyknosed Nuclei (%) [4]: 15% | Population Tubulin-Different-Phenotype (%) [4]: 50% | Total Cell Count [4]: 349 | Population Apoptotic (%) [5]: 28% | Population Fragmented Nuclei (%) [5]: 6% | Population Healthy Nuclei (%) [5]: 80% | Population Hoechst High Intensity Objects (%) [5]: 5% | Population Membrane Permeable-Phenotype (%) [5]: 0% | Population Mitochondria Different-Phenotype (%) [5]: 35% | Population Mitotic Cells (%) [5]: 71% | Population Normal (%) [5]: 94% | Population Pyknosed Nuclei (%) [5]: 12% | Population Tubulin-Different-Phenotype (%) [5]: 26% | Total Cell Count [5]: 530 | Population Apoptotic (%) [6]: 58% | Population Fragmented Nuclei (%) [6]: 7% | Population Healthy Nuclei (%) [6]: 85% | Population Mitochondria Different-Phenotype (%) [6]: 43% | Population Mitotic Cells (%) [6]: 41% | Population Pyknosed Nuclei (%) [6]: 7% | Population Tubulin-Different-Phenotype (%) [6]: 14% | Total Cell Count [6]: 416 | Population Apoptotic (%) [7]: 52% | Population Fragmented Nuclei (%) [7]: 11% | Population Healthy Nuclei (%) [7]: 75% | Population Hoechst High Intensity Objects (%) [7]: 6% | Population Membrane Permeable-Phenotype (%) [7]: 0% | Population Mitochondria Different-Phenotype (%) [7]: 50% | Population Mitotic Cells (%) [7]: 47% | Population Normal (%) [7]: 93% | Population Pyknosed Nuclei (%) [7]: 12% | Population Tubulin-Different-Phenotype (%) [7]: 33% | Total Cell Count [7]: 439 | Population Apoptotic (%) [8]: 51% | Population Fragmented Nuclei (%) [8]: 9% | Population Healthy Nuclei (%) [8]: 82% | Population Hoechst High Intensity Objects (%) [8]: 4% | Population Mitochondria Different-Phenotype (%) [8]: 61% | Population Mitotic Cells (%) [8]: 48% | Population Normal (%) [8]: 95% | Population Pyknosed Nuclei (%) [8]: 8% | Population Tubulin-Different-Phenotype (%) [8]: 42% | Total Cell Count [8]: 458 | Population Apoptotic (%) [9]: 17% | Population Fragmented Nuclei (%) [9]: 12% | Population Healthy Nuclei (%) [9]: 80% | Population Hoechst High Intensity Objects (%) [9]: 4% | Population Membrane Permeable-Phenotype (%) [9]: 1% | Population Mitochondria Different-Phenotype (%) [9]: 25% | Population Mitotic Cells (%) [9]: 82% | Population Normal (%) [9]: 95% | Population Pyknosed Nuclei (%) [9]: 7% | Population Tubulin-Different-Phenotype (%) [9]: 16% | Total Cell Count [9]: 866 | Population Apoptotic (%) [10]: 25% | Population Fragmented Nuclei (%) [10]: 13% | Population Healthy Nuclei (%) [10]: 79% | Population Hoechst High Intensity Objects (%) [10]: 3% | Population Membrane Permeable-Phenotype (%) [10]: 0% | Population Mitochondria Different-Phenotype (%) [10]: 26% | Population Mitotic Cells (%) [10]: 75% | Population Normal (%) [10]: 96% | Population Pyknosed Nuclei (%) [10]: 6% | Population Tubulin-Different-Phenotype (%) [10]: 12% | Total Cell Count [10]: 641 | Population Apoptotic (%) [11]: 40% | Population Fragmented Nuclei (%) [11]: 14% | Population Healthy Nuclei (%) [11]: 75% | Population Hoechst High Intensity Objects (%) [11]: 4% | Population Membrane Permeable-Phenotype (%) [11]: 0% | Population Mitochondria Different-Phenotype (%) [11]: 45% | Population Mitotic Cells (%) [11]: 59% | Population Normal (%) [11]: 95% | Population Pyknosed Nuclei (%) [11]: 10% | Population Tubulin-Different-Phenotype (%) [11]: 30% | Total Cell Count [11]: 606 | Population Apoptotic (%) [12]: 18% | Population Fragmented Nuclei (%) [12]: 11% | Population Healthy Nuclei (%) [12]: 82% | Population Mitochondria Different-Phenotype (%) [12]: 38% | Population Mitotic Cells (%) [12]: 81% | Population Pyknosed Nuclei (%) [12]: 5% | Population Tubulin-Different-Phenotype (%) [12]: 27% | Total Cell Count [12]: 673

COc1c(C)cc(NC(=O)c2nn(Cc3ccc(F)cc3)c3c2CN(C(=O)c2ccc[nH]2)C[C@]3(C)C(N)=O)cc1C
Population Apoptotic (%) [1]: 42% | Population Fragmented Nuclei (%) [1]: 6% | Population Healthy Nuclei (%) [1]: 79% | Population Hoechst High Intensity Objects (%) [1]: 7% | Population Membrane Permeable-Phenotype (%) [1]: 0% | Population Mitochondria Different-Phenotype (%) [1]: 51% | Population Mitotic Cells (%) [1]: 57% | Population Normal (%) [1]: 92% | Population Pyknosed Nuclei (%) [1]: 13% | Population Tubulin-Different-Phenotype (%) [1]: 36% | Total Cell Count [1]: 426 | Population Apoptotic (%) [2]: 38% | Population Fragmented Nuclei (%) [2]: 7% | Population Healthy Nuclei (%) [2]: 75% | Population Hoechst High Intensity Objects (%) [2]: 5% | Population Mitochondria Different-Phenotype (%) [2]: 58% | Population Mitotic Cells (%) [2]: 61% | Population Normal (%) [2]: 94% | Population Pyknosed Nuclei (%) [2]: 17% | Population Tubulin-Different-Phenotype (%) [2]: 29% | Total Cell Count [2]: 304 | Population Apoptotic (%) [3]: 67% | Population Fragmented Nuclei (%) [3]: 4% | Population Healthy Nuclei (%) [3]: 77% | Population Hoechst High Intensity Objects (%) [3]: 13% | Population Membrane Permeable-Phenotype (%) [3]: 0% | Population Mitochondria Different-Phenotype (%) [3]: 90% | Population Mitotic Cells (%) [3]: 32% | Population Normal (%) [3]: 86% | Population Pyknosed Nuclei (%) [3]: 17% | Population Tubulin-Different-Phenotype (%) [3]: 62% | Total Cell Count [3]: 383 | Population Apoptotic (%) [4]: 59% | Population Fragmented Nuclei (%) [4]: 6% | Population Healthy Nuclei (%) [4]: 71% | Population Mitochondria Different-Phenotype (%) [4]: 95% | Population Mitotic Cells (%) [4]: 40% | Population Pyknosed Nuclei (%) [4]: 21% | Population Tubulin-Different-Phenotype (%) [4]: 63% | Total Cell Count [4]: 285 | Population Apoptotic (%) [5]: 21% | Population Fragmented Nuclei (%) [5]: 7% | Population Healthy Nuclei (%) [5]: 80% | Population Hoechst High Intensity Objects (%) [5]: 4% | Population Membrane Permeable-Phenotype (%) [5]: 0% | Population Mitochondria Different-Phenotype (%) [5]: 30% | Population Mitotic Cells (%) [5]: 78% | Population Normal (%) [5]: 95% | Population Pyknosed Nuclei (%) [5]: 12% | Population Tubulin-Different-Phenotype (%) [5]: 24% | Total Cell Count [5]: 574 | Population Apoptotic (%) [6]: 51% | Population Fragmented Nuclei (%) [6]: 5% | Population Healthy Nuclei (%) [6]: 86% | Population Mitochondria Different-Phenotype (%) [6]: 43% | Population Mitotic Cells (%) [6]: 48% | Population Pyknosed Nuclei (%) [6]: 7% | Population Tubulin-Different-Phenotype (%) [6]: 16% | Total Cell Count [6]: 422 | Population Apoptotic (%) [7]: 53% | Population Fragmented Nuclei (%) [7]: 6% | Population Healthy Nuclei (%) [7]: 73% | Population Hoechst High Intensity Objects (%) [7]: 11% | Population Membrane Permeable-Phenotype (%) [7]: 0% | Population Mitochondria Different-Phenotype (%) [7]: 91% | Population Mitotic Cells (%) [7]: 46% | Population Normal (%) [7]: 88% | Population Pyknosed Nuclei (%) [7]: 19% | Population Tubulin-Different-Phenotype (%) [7]: 61% | Total Cell Count [7]: 403 | Population Apoptotic (%) [8]: 67% | Population Fragmented Nuclei (%) [8]: 5% | Population Healthy Nuclei (%) [8]: 74% | Population Hoechst High Intensity Objects (%) [8]: 15% | Population Mitochondria Different-Phenotype (%) [8]: 92% | Population Mitotic Cells (%) [8]: 32% | Population Normal (%) [8]: 84% | Population Tubulin-Different-Phenotype (%) [8]: 56% | Total Cell Count [8]: 313 | Population Apoptotic (%) [9]: 21% | Population Fragmented Nuclei (%) [9]: 11% | Population Healthy Nuclei (%) [9]: 81% | Population Hoechst High Intensity Objects (%) [9]: 2% | Population Membrane Permeable-Phenotype (%) [9]: 1% | Population Mitochondria Different-Phenotype (%) [9]: 25% | Population Mitotic Cells (%) [9]: 78% | Population Normal (%) [9]: 97% | Population Pyknosed Nuclei (%) [9]: 6% | Population Tubulin-Different-Phenotype (%) [9]: 18% | Total Cell Count [9]: 920 | Population Apoptotic (%) [10]: 39% | Population Fragmented Nuclei (%) [10]: 12% | Population Hoechst High Intensity Objects (%) [10]: 3% | Population Mitochondria Different-Phenotype (%) [10]: 28% | Population Mitotic Cells (%) [10]: 60% | Population Normal (%) [10]: 96% | Population Tubulin-Different-Phenotype (%) [10]: 9% | Total Cell Count [10]: 652 | Population Apoptotic (%) [11]: 60% | Population Fragmented Nuclei (%) [11]: 8% | Population Healthy Nuclei (%) [11]: 76% | Population Hoechst High Intensity Objects (%) [11]: 14% | Population Membrane Permeable-Phenotype (%) [11]: 0% | Population Mitochondria Different-Phenotype (%) [11]: 93% | Population Mitotic Cells (%) [11]: 39% | Population Normal (%) [11]: 85% | Population Pyknosed Nuclei (%) [11]: 15% | Population Tubulin-Different-Phenotype (%) [11]: 66% | Total Cell Count [11]: 467 | Population Apoptotic (%) [12]: 80% | Population Fragmented Nuclei (%) [12]: 9% | Population Healthy Nuclei (%) [12]: 81% | Population Hoechst High Intensity Objects (%) [12]: 10% | Population Mitochondria Different-Phenotype (%) [12]: 90% | Population Mitotic Cells (%) [12]: 19% | Population Normal (%) [12]: 89% | Population Pyknosed Nuclei (%) [12]: 9% | Population Tubulin-Different-Phenotype (%) [12]: 59% | Total Cell Count [12]: 376
